PRMT1 inh = PRMT1 methyltransferase inhibitors, primary screen, biochemical, fluorescence polarization; actives 1.3% (n = 370,000); Protein arginine N-methyltransferase 1 (Homo sapiens), Q99873; recombinant PRMT1, activity-based probe fluorescence polarization; inhibition, % at 2.79 µM;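 active means inhibition above about 21% made by adding two undisclosed values, limit read from the data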
MBD2 DNA inh = inhibitors of MBD2 binding to methylated DNA, primary screen, biochemical, TR-FRET, DNA-binding domain, human. inhibition, % at 4.4 µM. MBD2 binding to methylated oligonucleotide. actives 0.31% (n = 370,000). Methyl-CpG-binding domain protein 2 (Homo sapiens), Q9UBB5; in the data active means inhibition above about 13%
LEDGF integ inh = blockers of LEDGF/p75-dependent integrase strand transfer – biochemical, TR-FRET, high throughput, primary screen; TR-FRET IN-LEDGF/p75 DNA integration, Eu/Cy5; inhibition, % at 3.7 µM; actives 0.64% (n = 370,000); HIV-1 integrase (with human LEDGF/p75);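 active means inhibition above the screen-wide mean plus 3 SD, cut at about 13% in these data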;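 further: signal is the Cy5 over europium emission ratio at 671 and 618 nm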
RBBP9 inh = human RBBP9 inhibitors, primary screen, biochemical, fluorescence polarization, FP-Rh probe, HTS; Serine hydrolase RBBP9 (Homo sapiens), O75884; recombinant RBBP9; inhibition, % at 7.94 µM; actives 0.2% (n = 220,000); AID 1515, 2009;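 active means inhibition above the campaign mean of all tested compounds plus 3 SD, cut at about 14% in these data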
Target sequence (O75884 whole entry, looked up): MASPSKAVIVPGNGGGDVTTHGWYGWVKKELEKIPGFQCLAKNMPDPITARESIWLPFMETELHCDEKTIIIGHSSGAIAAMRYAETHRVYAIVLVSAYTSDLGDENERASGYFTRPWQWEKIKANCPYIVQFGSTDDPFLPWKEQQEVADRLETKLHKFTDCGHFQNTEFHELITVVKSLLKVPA
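Assay system: recombinant human RBBP9; Reagent: Serine-hydrolase probe FP-Rh, 375 nM pre-mixing; Doses: 7.94 µM single dose, 0.794% DMSO; Incubation: 30 min then 45 min, 25 °C; Detection: fluorescence polarization (mP), excitation 525 nm, emission 598 nm; Evaluation: percent inhibition from mP, scaled between DMSO and no-protein wells.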
UHRF1 binding = UHRF1 methylated DNA binding inhibitors, primary screen, counter-screen for MBD2 inhibitor project, biochemical, TR-FRET, human UHRF1, single concentration; E3 ubiquitin-protein ligase UHRF1 (Homo sapiens), Q96T88; UHRF1 binding to methylated oligo; inhibition, % at 4.4 µM; actives 0.75% (n = 370,000); AID 687016, 2013; in the data active means inhibition above about 21%;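 further: UHRF1 SRA domain binding a hemimethylated CpG hairpin DNA probe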
ABHD5-PLIN5 inh = ABHD5-PLIN5 interaction inhibitors, primary screen, cell lysate, split luciferase complementation, luminescence. Split G. princeps luciferase complementation, 4 h. Perilipin-5 (Homo sapiens) + 1-acylglycerol-3-phosphate O-acyltransferase ABHD5 (Homo …. actives 0.78% (n = 360,000). inhibition, % at 4 µM;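 active means inhibition above the mean inhibition across every tested compound plus 3 SD, cut at about 22% in these data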
ABHD5-PLIN5 conf = ABHD5-PLIN5 interaction inhibitors, confirmation, biochemical, luminescence. shares compounds with ABHD5-PLIN5 inh. inhibition, % at 4 µM. actives 67% (n = 2,200). AID 651612, 2012; in the data active means inhibition above about 23%
HNF4 counter = HNF4 dimerization inhibitors, counter-screen for ABHD5-PLIN5 interaction inhibitor project, biochemical, split-luciferase complementation, luminescence; shares compounds with ABHD5-PLIN5 inh; inhibition, % at 4 µM; actives 77% (n = 2,200);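 active means mean inhibition across replicate wells exceeding the computed hit threshold, cut at about 13% in these data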;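 further: light from luciferase halves that rejoin when HNF4 fusion proteins dimerize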
Target sequence (P41235 whole entry, looked up, the tested form may be a part): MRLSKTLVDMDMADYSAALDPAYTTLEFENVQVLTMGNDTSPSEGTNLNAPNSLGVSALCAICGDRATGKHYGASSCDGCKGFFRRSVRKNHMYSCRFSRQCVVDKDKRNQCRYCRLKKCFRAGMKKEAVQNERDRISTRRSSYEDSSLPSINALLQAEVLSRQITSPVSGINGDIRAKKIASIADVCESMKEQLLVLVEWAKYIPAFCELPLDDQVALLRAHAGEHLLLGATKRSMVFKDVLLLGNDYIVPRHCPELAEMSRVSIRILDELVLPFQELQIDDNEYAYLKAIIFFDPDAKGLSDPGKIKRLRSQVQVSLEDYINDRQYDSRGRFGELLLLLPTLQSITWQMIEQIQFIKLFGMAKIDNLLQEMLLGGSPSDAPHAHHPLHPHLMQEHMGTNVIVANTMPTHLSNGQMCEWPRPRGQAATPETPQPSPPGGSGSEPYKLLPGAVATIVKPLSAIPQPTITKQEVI
A number is an active result; – = inactive; · = not tested or not shown. A selection: hits, their analogues and other compounds. The true share with any hit is near 3.1%.

SMILES	PRMT1 inh	MBD2 DNA inh	LEDGF integ inh	RBBP9 inh	UHRF1 binding	ABHD5-PLIN5 inh	ABHD5-PLIN5 conf	HNF4 counter
COC(=O)C(CC(=O)c1ccc(C)cc1)n1nc(C)cc1C (configuration not stated)	–	–	–	·	–	–	·	·
CN(C)CCCN(C(=O)CCSc1ccccc1)c1nc2cc3c(cc2s1)OCO3	–	–	–	–	–	27	–	19
COC(=O)CC#C[C@H](C)[C@@H](NS(=O)(=O)c1ccc([N+](=O)[O-])cc1)C(C)(C)C	–	–	–	·	–	·	·	·
O=C(CSc1nc2ccccc2nc1N1CCOCC1)NCc1ccc(Cl)cc1Cl	–	–	–	·	–	·	·	·
COc1cccc(C(=O)/C=C/c2ccc(OCC#N)c(OC)c2)c1	–	–	–	–	–	55.1	86.2	77.2
CCN1C(=O)[C@@H]2[C@@H]3CN(S(=O)(=O)c4ccc(C)cc4)[C@@H](c4ccccc4)[C@@H]3C(=O)C[C@@H]2C1=O	–	–	–	·	–	–	·	·
COc1cccc(/C=C/C(=O)c2ccc(C)c([N+](=O)[O-])c2)c1	–	–	–	–	–	55.5	102.1	105.4
COc1ccc(/C=C2\CN(Cc3ccccc3)C/C(=C\c3ccc(OC)c(O)c3)C2=O)cc1O	–	–	–	·	–	72	93	86
O=C1CCC(NC(=O)Cc2ccccc2)C(=O)N1 (configuration not stated)	–	–	–	·	–	·	·	·
O=C(/C=C/c1ccccc1[N+](=O)[O-])c1ccccc1Br	–	–	–	–	–	81.6	98.5	97.8
Nc1c(S(=O)(=O)c2cccs2)c2nc3ccccc3nc2n1Cc1ccccc1	–	–	–	–	–	–	·	·
O=C(NC1CCCc2ccccc21)c1cc(S(=O)(=O)N2CCOCC2)ccc1F (configuration not stated)	–	–	–	–	–	–	·	·
O=C(c1ccco1)N1CCN(S(=O)(=O)c2ccc(Br)cc2)CC1	–	–	–	·	–	–	·	·
O=C(Oc1ccc2ccccc2c1)c1ccco1	–	–	–	–	–	–	·	·
CCOC(=O)N1CCN(C(=O)CSc2nnc(C3COc4ccccc4O3)o2)CC1 (configuration not stated)	–	–	–	–	–	–	·	·
O=C1Nc2ccc(Br)cc2/C1=C/C(=O)c1ccccc1	–	–	–	·	–	85	88	80
CN(C)CCOc1ccc(-c2c(-c3ccsc3)sc3ccccc23)cc1	–	–	–	·	–	29	–	–
O=C(O)CCN1C(=O)/C(=C/c2ccc(F)cc2F)SC1=S	–	–	–	·	–	·	·	·
C/C(=N\NC(=O)c1ccccc1O)c1cccc(NC(=O)c2ccccc2)c1	–	–	–	·	–	–	·	·
Cc1ccc(C(=O)/C=C/c2ccc(Br)cc2)o1	–	–	–	–	–	53	85	61
Cc1ccccc1/C=C/C12NC(=O)CN1c1ccccc1C2(C)C (configuration not stated)	–	–	–	–	–	–	·	·
O=C(/C=C/Sc1ccccc1)c1ccc(Cl)cc1	–	–	–	–	–	38	70	47
COc1ccc2c(c1)CCCN2C(=O)C1CCCN(S(=O)(=O)c2ccc(Br)s2)C1 (configuration not stated)	–	–	–	·	–	·	·	·
COc1cc(C=NNc2ccc(S(=O)(=O)Nc3ccccc3C(=O)O)cc2[N+](=O)[O-])ccc1O	–	–	–	·	–	–	·	·
Cc1oc(=O)c(NC(=O)c2ccccc2)cc1C(N)=O	–	–	–	–	–	–	·	·
SMILES	PRMT1 inh	MBD2 DNA inh	LEDGF integ inh	RBBP9 inh	UHRF1 binding	ABHD5-PLIN5 inh	ABHD5-PLIN5 conf	HNF4 counter
COc1nc(=O)n(C2C=CC(=O)O2)cc1F (configuration not stated)	–	–	–	·	–	41	52	34
COc1ccc(CCNC(=O)c2cccc(S(=O)(=O)N3CCOCC3)c2)cc1OC	–	–	–	·	–	27	–	–
C[C@H]1[C@H](NC(=O)c2ccc(Cl)cc2)CC[C@@]23CCCN2C(=O)CCC[C@@H]13	–	–	–	·	–	·	·	·
CCOC(=O)N[C@H](C(=O)N1CCC[C@H]1C(=O)NC1CCCC1)C1CCCCC1	–	–	–	·	–	·	·	·
N#Cc1ccc(S(=O)(=O)N2CCCc3nc(-c4ccccc4)ccc32)cc1	–	–	–	·	–	·	·	·
CN1C2CCC1/C(=C\c1ccccc1F)C(=O)/C2=C/c1ccccc1F	–	–	–	–	–	25	26	27
Cc1ccc(NC(=O)c2ccc(CSc3ccccn3)cc2)cc1	–	–	–	–	–	–	·	·
O=[N+]([O-])c1cc(S(=O)(=O)C(F)(F)F)ccc1Sc1nc2ccccc2[nH]1	–	–	–	–	–	54	59	79
O=C(O)c1ccc(N/N=C/c2ccc(-c3ccc(Br)cc3)o2)cc1	–	–	–	·	–	–	·	·
Cc1ccc(CN2C(=O)C(=O)c3cc(C)ccc32)cc1	–	–	–	·	–	30	25	43
COc1ccccc1N1CCN(N=Cc2ccccc2Br)CC1	–	–	–	·	–	·	·	·
Oc1c(C(Nc2nc3ccccc3s2)c2ccco2)ccc2cccnc12 (configuration not stated)	–	–	–	–	–	45	–	14
COC(=O)C1=C(C)N(C)C(=NCc2ccc(OC)cc2)NC1c1cccc(C(F)(F)F)c1 (configuration not stated)	–	–	–	·	–	·	·	·
CC1(C)c2ccccc2N2CC(=O)N[C@@]21/C=C/C=C/c1ccccc1	–	–	–	–	–	34	–	–
CC1(C)Cc2c(sc3nc(SCC(=O)NCc4ccco4)n(-c4ccccc4)c(=O)c23)CS1	–	–	–	–	–	30	–	–
Cc1cccc(C)c1NC(=O)C(c1ccc(C#N)cc1)n1c(=O)c(-c2ccco2)nc2ccccc21 (configuration not stated)	–	–	–	·	–	50	63	–
